Measured values taken from ChEMBL document CHEMBL3046072, “Plant P5C reductase as a new target for aminomethylenebisphosphonates” (J Agric Food Chem, 2007).
pIC50: −log10 of the molar value.

Molecular target: T1, Pyrroline-5-carboxylate reductase (Arabidopsis thaliana, UniProt P54904)
T1 sequence (P54904 whole entry): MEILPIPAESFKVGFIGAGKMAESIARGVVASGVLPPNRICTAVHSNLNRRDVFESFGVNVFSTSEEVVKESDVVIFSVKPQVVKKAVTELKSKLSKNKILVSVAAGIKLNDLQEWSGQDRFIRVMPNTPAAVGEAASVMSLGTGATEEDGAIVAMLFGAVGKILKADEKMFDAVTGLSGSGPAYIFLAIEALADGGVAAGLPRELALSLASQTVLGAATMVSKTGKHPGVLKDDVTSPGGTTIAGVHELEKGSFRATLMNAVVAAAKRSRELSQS
Experiment: Inhibition of Arabidopsis thaliana P5C reductase catalytic activity
Conditions: read-out: I50
In short: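 P5C reductase partially purified from A. thaliana Columbia suspension-cultured cells by ammonium sulfate cut and two DEAE-Sephacel steps. Assay at 35 °C: 100 mM Tris-HCl pH 8.0, 0.1 mM MgCl2, 2 mM DL-P5C, 0.25 mM NADH. Read as NADH oxidation at 340 nm, or as P5C loss by ninhydrin at 535 nm. Inhibitor neutralised to pH 7.4, tested over 0.010–5 mM. I50 from regression of % control activity versus log concentration.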

O=P(O)(O)C(Nc1cc(Cl)cc(Cl)c1)P(=O)(O)O [(3,5-DICHLOROPHENYLAMINO)METHYLENEDIPHOSPHONIC ACID]
pIC50: 4.11
